In ChEMBL document CHEMBL3351507, “11H-Pyrido[3',2':4,5]pyrrolo[3,2-c]cinnoline and pyrido[3',2':4,5]pyrrolo[1,2-c][1,2,3]benzotriazine: two new ring systems with antitumor activity” (2014):
Active and inactive are the calls of the source. The calls are words filed in the database; no cut-off is given here.

What was measured:
[1] = system: Jurkat; assay: Cell cycle arrest in human Jurkat cells assessed as accumulation at subG1 phase at 0.25 uM after 24 hrs by propidium iodide staining-based flow cytometry (reference value: 5.3%); type: functional
[2] = system: Jurkat; assay: Cell cycle arrest in human Jurkat cells assessed as accumulation at G1 phase at 0.5 uM after 24 hrs by propidium iodide staining-based flow cytometry (reference value: 62.6%); type: functional
[3] = system: Jurkat; assay: Induction of apoptosis in human Jurkat cells assessed as caspase-9 activation at 500 nM after 6 hrs by plate reader analysis; type: functional, cell-based
How it was run: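 Jurkat cells were treated with 500 nM compound for 6 h and 24 h, then lysed. Lysates were incubated with pNA-conjugated substrates: Ac-DEVD (caspase-3), Ac-IETD (caspase-8) and LEHD (caspase-9). pNA release was read at 405 nm and normalized to Bradford protein. Results are expressed as fold increase over untreated control.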

[4] = system: BT-549; assay: Cytotoxicity against human BT549 cells assessed as growth inhibition after 72 hrs by MTT assay; type: functional; conditions: BT-549, 72 h
[5] = system: Jurkat; assay: Induction of apoptosis in human Jurkat cells assessed as loss of plasma membrane asymmetry at 250 to 500 nM after 24 hrs by annexin V-FITC/propidium iodide staining-based flow cytofluorimetric analysis; type: functional, cell-based
How it was run: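 Jurkat cells were incubated with 250 or 500 nM compound for 6 h or 24 h. They were then double-stained with Annexin V-FITC and propidium iodide and analysed by flow cytometry (488 nm excitation; emission 525 and 585 nm). Mean ± SEM of 3 experiments.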

[6] = system: SF-539; assay: Cytotoxicity against human SF539 cells assessed as growth inhibition after 72 hrs by MTT assay; type: functional; conditions: SF-539, 72 h
How it was run: (§1)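 NCI 60-cell-line panel screen. Compounds were tested at 5 concentrations in 10-fold dilution (10^-4 to 10^-8 M) across the full panel. GI50 was taken as the molar concentration giving 50% inhibition of net cell growth.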

[7] = Cytotoxicity against human UACC257 cells assessed as growth inhibition after 72 hrs by MTT assay; type: functional; conditions: UACC-257, 72 h; how it was run: as §1
[8] = system: CCRF-CEM; assay: Cytotoxicity against human CEM cells assessed as growth inhibition after 72 hrs by MTT assay; type: functional
How it was run: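 Cells were grown in medium with 10% heat-inactivated FBS plus penicillin/streptomycin: RPMI-1640 for Jurkat and CEM, DMEM for A-431, HAM's F12 for LoVo. The doxorubicin-resistant LoVo subclone was kept with 0.1 µg/mL doxorubicin. Cells were seeded at 5x10^3 per well and pre-incubated 24 h at 37 °C.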

[9] = system: NCI-H226; assay: Cytotoxicity against human NCI-H226 cells assessed as growth inhibition after 72 hrs by MTT assay; type: functional; conditions: NCI-H226, 72 h
[10] = system: MDA-MB-468; assay: Cytotoxicity against human MDA-MB-468 cells assessed as growth inhibition after 72 hrs by MTT assay; type: functional; conditions: MDA-MB-468, 72 h
[11] = system: K562; assay: Cytotoxicity against human K562 cells assessed as growth inhibition after 72 hrs by MTT assay; type: functional; conditions: K562, 72 h
[12] = molecular target: T1, DNA topoisomerase 1 (Homo sapiens) (UniProt P11387); assay: Inhibition of human DNA topoisomerase 1-mediated DNA single strand cleavage at 5 to 100 uM after 30 mins by agarose gel electrophoresis relative to untreated control
T1 sequence (whole entry): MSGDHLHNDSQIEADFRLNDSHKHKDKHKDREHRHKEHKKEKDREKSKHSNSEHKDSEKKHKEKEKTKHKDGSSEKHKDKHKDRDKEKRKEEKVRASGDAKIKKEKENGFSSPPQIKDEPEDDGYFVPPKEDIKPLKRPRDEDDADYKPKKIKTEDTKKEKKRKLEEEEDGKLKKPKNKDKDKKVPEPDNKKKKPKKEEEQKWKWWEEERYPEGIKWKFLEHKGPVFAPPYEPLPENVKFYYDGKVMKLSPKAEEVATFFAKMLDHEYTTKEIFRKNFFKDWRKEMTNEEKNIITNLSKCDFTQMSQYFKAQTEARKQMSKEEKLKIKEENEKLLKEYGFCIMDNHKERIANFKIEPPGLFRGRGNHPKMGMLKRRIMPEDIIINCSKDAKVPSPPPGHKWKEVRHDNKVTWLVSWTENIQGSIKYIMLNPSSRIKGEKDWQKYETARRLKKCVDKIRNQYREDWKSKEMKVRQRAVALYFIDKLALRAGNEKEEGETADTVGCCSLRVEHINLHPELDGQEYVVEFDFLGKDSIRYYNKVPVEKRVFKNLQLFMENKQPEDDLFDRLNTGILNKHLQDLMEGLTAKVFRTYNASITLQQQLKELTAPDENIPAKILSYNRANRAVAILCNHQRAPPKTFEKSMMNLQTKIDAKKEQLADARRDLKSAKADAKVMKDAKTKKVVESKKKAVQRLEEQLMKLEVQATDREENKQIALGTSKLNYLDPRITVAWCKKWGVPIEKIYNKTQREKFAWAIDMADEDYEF
How it was run: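 Reactions were set up as for relaxation: human topoisomerase I, 0.250 µg pBR322, compound 5-100 µM, 37 °C for 30 min, stopped with SDS/proteinase K. Samples were run on 0.8% agarose containing 0.5 µg/mL ethidium bromide, then destained in water, so that cleaved/nicked DNA could be detected under UV.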

[13] = system: A549; assay: Cytotoxicity against human A549 cells assessed as growth inhibition after 72 hrs by MTT assay; type: functional; conditions: A549, 72 h
[14] = system: Jurkat; assay: Cell cycle arrest in human Jurkat cells assessed as accumulation at S phase at 0.5 uM after 24 hrs by propidium iodide staining-based flow cytometry (reference value: 15.5%); type: functional
[15] = system: SK-MEL-5; assay: Cytotoxicity against human SK-MEL-5 cells assessed as growth inhibition after 72 hrs by MTT assay; type: functional; conditions: SK-MEL-5, 72 h; how it was run: as §1
[16] = system: LOX IMVI; assay: Cytotoxicity against human LOXIMVI cells assessed as growth inhibition after 72 hrs by MTT assay; type: functional
[17] = system: COLO 205; assay: Cytotoxicity against human COLO205 cells assessed as growth inhibition after 72 hrs by MTT assay; type: functional; conditions: COLO 205, 72 h
[18] = system: LoVo; assay: Resistance index, ratio of GI50 for human LoVo/DX cells to GI50 for human LoVo cells; type: functional
How it was run: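 CEMVbl-100 (vinblastine-selected CEM) was grown in RPMI-1640 with 0.1 µg/mL vinblastine. LoVoDoxo was grown in HAM's F12 with 0.1 µg/mL doxorubicin; parental CEM and LoVo were grown without drug. Media had 10% FBS. 5x10^3 cells were seeded, preincubated 24 h at 37 °C, then exposed 72 h to compound (DMSO <1%). Read-out was MTT; GI50 came from dose-response curves of ≥3 experiments. RI = GI50 resistant / GI50 parental.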

[19] = system: 786-0; assay: Cytotoxicity against human 786-0 cells assessed as growth inhibition after 72 hrs by MTT assay; type: functional; conditions: 786-0, 72 h
[20] = system: NCI-H522; assay: Cytotoxicity against human NCI-H522 cells assessed as growth inhibition after 72 hrs by MTT assay; type: functional; conditions: NCI-H522, 72 h; how it was run: as §1
[21] = system: TK-10; assay: Cytotoxicity against human TK10 cells assessed as growth inhibition after 72 hrs by MTT assay; type: functional; conditions: TK-10, 72 h; how it was run: as §1
[22] = system: SNB-19; assay: Cytotoxicity against human SNB19 cells assessed as growth inhibition after 72 hrs by MTT assay; type: functional; conditions: SNB-19, 72 h; how it was run: as §1

| SMILES | Activity [1] [%] | Activity [2] [%] | Activity [3] | GI50 [4] [µM] | Activity [5] | GI50 [6] [µM] | GI50 [7] [µM] | GI50 [8] [µM] | GI50 [9] [µM] | GI50 [10] [µM] | GI50 [11] [µM] | Activity [12] | GI50 [13] [µM] | GI50 [15] [µM] | GI50 [16] [µM] | GI50 [17] [µM] | GI50 [19] [µM] | GI50 [20] [µM] | GI50 [21] [µM] | GI50 [22] [µM] | other results |
| --- | --- | --- | --- | --- | --- | --- | --- | --- | --- | --- | --- | --- | --- | --- | --- | --- | --- | --- | --- | --- | --- |
| COc1ccc2c(c1)nnc1c3cccnc3[nH]c21 | 27.8 | 33.2 | Active | 3.43 | Active | 0.64 | 7.49 | 0.65 | 2.62 | 0.067 | 0.22 | Active | 7.9 | 5.85 | 0.76 | 1.13 | 0.51 | 1.09 | 4.52 | 7.61 | Activity [14]: 28.6%; Ratio [18]: 0.33 |
| O=Nc1c2cccnc2n2nnc3ccc(Cl)cc3c12 | – | – | – | 1.78 | – | 1.89 | 3.07 | – | 2.19 | 0.14 | 0.13 | – | 2.2 | 3.82 | 1.03 | 1 | 0.84 | 0.95 | 0.94 | 3.18 | – |
| COc1cc2nnn3c4ncccc4c(N=O)c3c2cc1OC | 18.7 | 21 | Active | 5.53 | Active | 1.82 | 4.54 | 0.24 | 3.7 | 0.16 | 0.21 | Active | 13.3 | 12.6 | 0.92 | 5.26 | 0.23 | 4.01 | 5.26 | 3.84 | Activity [14]: 24.7%; Ratio [18]: 1.11 |
| COc1ccc2c(c1)nnn1c3ncccc3c(N=O)c21 | 22.5 | 28.1 | Active | 5.06 | Active | 0.47 | 8.21 | 0.22 | 4.14 | 0.032 | 0.11 | Active | 10.8 | 5.01 | 0.8 | 0.68 | 0.33 | 1.25 | 5.08 | 6.28 | Activity [14]: 27.2%; Ratio [18]: 0.51 |
| COc1cc2nnc3c4cccnc4[nH]c3c2cc1OC | – | – | – | 3.7 | – | 1.73 | 3.32 | – | 1.94 | 0.23 | 0.33 | – | 7.9 | 7.33 | 1.41 | 2.96 | 0.32 | 2.05 | 2.38 | 2.77 | – |
